Reference: ChEMBL document CHEMBL4689842, “EUbOPEN Chemogenomics Library wave 1” (2021)

Tested on: HEK-293T
Assay: Multiplex assay against HEK293T;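 as to Population Tubulin-Different-Phenotype (%): share of the cells with healthy nuclei that show this phenotype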
Format: toxicity, cell-based
Settings: human
Outline: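 At seeding, live cells were stained with Hoechst33342, BioTracker Green Microtubule Cytoskeleton Dye, MitoTracker Red and Annexin V Alexa Fluor 680. After compound addition they were imaged on a CQ1 microscope at 37°C and 5% CO2, and CellPathfinder machine-learning gating sorted them into Hoechst high-intensity objects or normal cells, with normal cells further split into healthy, pyknosed or fragmented nuclei and pyknosed cells into mitotic or apoptotic. Tubulin, mitochondrial-mass and membrane-permeability phenotypes are given as per cents of cells with healthy nuclei.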

[1] = 12 h, 1 µM, compound concentration 1 uM, replicate 1
[2] = 12 h, 1 µM, compound concentration 1 uM, replicate 2
[3] = 12 h, 10 µM, compound concentration 10 uM, replicate 1
[4] = 12 h, 10 µM, compound concentration 10 uM, replicate 2
[5] = 24 h, 1 µM, compound concentration 1 uM, replicate 1
[6] = 24 h, 1 µM, compound concentration 1 uM, replicate 2
[7] = 24 h, 10 µM, compound concentration 10 uM, replicate 1
[8] = 24 h, 10 µM, compound concentration 10 uM, replicate 2
[9] = 48 h, 1 µM, compound concentration 1 uM, replicate 1
[10] = 48 h, 1 µM, compound concentration 1 uM, replicate 2
[11] = 48 h, 10 µM, compound concentration 10 uM, replicate 1
[12] = 48 h, 10 µM, compound concentration 10 uM, replicate 2

## CCCCCNC(=N)N/N=C/c1c[nH]c2ccc(OC)cc12.O=C(O)/C=C\C(=O)O [TEGASEROD MALEATE]
[1]
  Population Apoptotic (%): 45%
  Population Fragmented Nuclei (%): 20%
  Population Healthy Nuclei (%): 42%
  Population Hoechst High Intensity Objects (%): 16%
  Population Membrane Permeable-Phenotype (%): 4%
  Population Mitochondria Different-Phenotype (%): 88%
  Population Mitotic Cells (%): 54%
  Population Normal (%): 83%
  Population Pyknosed Nuclei (%): 36%
  Population Tubulin-Different-Phenotype (%): 52%
  Total Cell Count: 192
[2]
  Population Apoptotic (%): 24%
  Population Fragmented Nuclei (%): 4%
  Population Healthy Nuclei (%): 35%
  Population Hoechst High Intensity Objects (%): 1%
  Population Membrane Permeable-Phenotype (%): 9%
  Population Mitochondria Different-Phenotype (%): 50%
  Population Mitotic Cells (%): 75%
  Population Normal (%): 98%
  Population Pyknosed Nuclei (%): 59%
  Population Tubulin-Different-Phenotype (%): 48%
  Total Cell Count: 204
[3]
  Population Apoptotic (%): 51%
  Population Fragmented Nuclei (%): 27%
  Population Healthy Nuclei (%): 0%
  Population Hoechst High Intensity Objects (%): 27%
  Population Membrane Permeable-Phenotype (%): 0%
  Population Mitochondria Different-Phenotype (%): 0%
  Population Mitotic Cells (%): 48%
  Population Normal (%): 72%
  Population Pyknosed Nuclei (%): 72%
  Population Tubulin-Different-Phenotype (%): 0%
  Total Cell Count: 295
[4]
  Population Apoptotic (%): 96%
  Population Fragmented Nuclei (%): 15%
  Population Healthy Nuclei (%): 3%
  Population Hoechst High Intensity Objects (%): 29%
  Population Mitotic Cells (%): 3%
  Population Normal (%): 70%
  Population Pyknosed Nuclei (%): 81%
  Population Tubulin-Different-Phenotype (%): 100%
  Total Cell Count: 93
[5]
  Population Apoptotic (%): 46%
  Population Fragmented Nuclei (%): 15%
  Population Healthy Nuclei (%): 60%
  Population Hoechst High Intensity Objects (%): 13%
  Population Membrane Permeable-Phenotype (%): 1%
  Population Mitochondria Different-Phenotype (%): 83%
  Population Mitotic Cells (%): 53%
  Population Normal (%): 86%
  Population Pyknosed Nuclei (%): 23%
  Population Tubulin-Different-Phenotype (%): 46%
  Total Cell Count: 196
[6]
  Population Apoptotic (%): 24%
  Population Fragmented Nuclei (%): 4%
  Population Healthy Nuclei (%): 54%
  Population Hoechst High Intensity Objects (%): 3%
  Population Membrane Permeable-Phenotype (%): 7%
  Population Mitochondria Different-Phenotype (%): 46%
  Population Mitotic Cells (%): 75%
  Population Normal (%): 96%
  Population Pyknosed Nuclei (%): 40%
  Population Tubulin-Different-Phenotype (%): 43%
  Total Cell Count: 260
[7]
  Population Apoptotic (%): 54%
  Population Fragmented Nuclei (%): 31%
  Population Healthy Nuclei (%): 0%
  Population Hoechst High Intensity Objects (%): 35%
  Population Membrane Permeable-Phenotype (%): 100%
  Population Mitochondria Different-Phenotype (%): 100%
  Population Mitotic Cells (%): 45%
  Population Normal (%): 64%
  Population Pyknosed Nuclei (%): 68%
  Population Tubulin-Different-Phenotype (%): 0%
  Total Cell Count: 288
[8]
  Population Apoptotic (%): 97%
  Population Fragmented Nuclei (%): 25%
  Population Healthy Nuclei (%): 27%
  Population Hoechst High Intensity Objects (%): 13%
  Population Membrane Permeable-Phenotype (%): 23%
  Population Mitochondria Different-Phenotype (%): 9%
  Population Mitotic Cells (%): 2%
  Population Normal (%): 86%
  Population Pyknosed Nuclei (%): 46%
  Population Tubulin-Different-Phenotype (%): 85%
  Total Cell Count: 89
[9]
  Population Fragmented Nuclei (%): 9%
  Population Healthy Nuclei (%): 77%
  Population Hoechst High Intensity Objects (%): 8%
  Population Membrane Permeable-Phenotype (%): 0%
  Population Mitochondria Different-Phenotype (%): 38%
  Population Normal (%): 91%
  Population Pyknosed Nuclei (%): 12%
  Population Tubulin-Different-Phenotype (%): 30%
  Total Cell Count: 290
[10]
  Population Apoptotic (%): 33%
  Population Fragmented Nuclei (%): 7%
  Population Healthy Nuclei (%): 78%
  Population Hoechst High Intensity Objects (%): 4%
  Population Membrane Permeable-Phenotype (%): 5%
  Population Mitochondria Different-Phenotype (%): 21%
  Population Mitotic Cells (%): 66%
  Population Normal (%): 95%
  Population Pyknosed Nuclei (%): 14%
  Population Tubulin-Different-Phenotype (%): 42%
  Total Cell Count: 411
[11]
  Population Apoptotic (%): 58%
  Population Fragmented Nuclei (%): 36%
  Population Healthy Nuclei (%): 0%
  Population Hoechst High Intensity Objects (%): 31%
  Population Membrane Permeable-Phenotype (%): 0%
  Population Mitochondria Different-Phenotype (%): 0%
  Population Mitotic Cells (%): 41%
  Population Normal (%): 68%
  Population Pyknosed Nuclei (%): 63%
  Population Tubulin-Different-Phenotype (%): 0%
  Total Cell Count: 277
[12]
  Population Apoptotic (%): 100%
  Population Fragmented Nuclei (%): 32%
  Population Healthy Nuclei (%): 47%
  Population Hoechst High Intensity Objects (%): 6%
  Population Membrane Permeable-Phenotype (%): 17%
  Population Mitochondria Different-Phenotype (%): 28%
  Population Mitotic Cells (%): 0%
  Population Normal (%): 93%
  Population Pyknosed Nuclei (%): 20%
  Population Tubulin-Different-Phenotype (%): 65%
  Total Cell Count: 79
